# Only some compounds are listed: those with a hit (about 11% of all), similar ones and a draw of the others.
# S1P3 ag: S1P3 (human) receptor agonism. actives 0.1% (n = 60,000). S1P3 NFAT-BLA reporter cells, FRET ratio; relative to 1 µM S1P, basal subtracted. AID 373. activation, % at 4.5 µM. Q99500;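 active = activation above the screen-wide mean plus 3 SD, cut at about 4.5% in these data, passing the limit was not always enough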
#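 Material: Human S1P3 NFAT-BLA reporter CHO cells | Incubation: Overnight plating, 4 h compound 37 °C, 2 h substrate RT | Signal: FRET β-lactamase substrate fluorescence, excitation 405 nm, 460/535 nm emission ratio, background-subtracted | Compound: 4.5 µM final, single dose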
# D1 mod: allosterically modulates the human D1 dopamine receptor. AID 641. actives 5.9% (n = 58,000). P21728. HEK293 D1, CRE-luciferase, dopamine EC30 potentiation; actives deviate in either direction. B-score at 10 µM;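 active = luminescence count or its row- and column-corrected plate score outside the 99.7% band of the plate's sample wells, on either side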
# Target sequence (P21728 whole entry, looked up): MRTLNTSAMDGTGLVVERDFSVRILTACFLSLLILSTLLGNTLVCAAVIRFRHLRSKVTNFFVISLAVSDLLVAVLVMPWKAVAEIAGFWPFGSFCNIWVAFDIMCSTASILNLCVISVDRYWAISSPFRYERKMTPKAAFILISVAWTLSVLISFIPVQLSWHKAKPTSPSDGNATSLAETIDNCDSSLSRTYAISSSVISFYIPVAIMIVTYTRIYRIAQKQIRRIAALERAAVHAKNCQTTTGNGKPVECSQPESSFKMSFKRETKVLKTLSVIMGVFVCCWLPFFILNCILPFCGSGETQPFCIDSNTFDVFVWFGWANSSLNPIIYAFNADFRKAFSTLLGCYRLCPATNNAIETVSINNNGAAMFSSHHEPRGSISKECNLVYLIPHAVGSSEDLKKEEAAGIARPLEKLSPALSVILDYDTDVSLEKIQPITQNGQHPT
# M1 agonist: M1 muscarinic receptor agonism. actives 3% (n = 64,000). B-score at 10 µM. CHO-M1 cells, Fluo-4 calcium fluorescence, agonist mode; active compounds read high;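 active = fluorescence rise, raw or as B-score row- and column-corrected plate score, outside the 99.7% band of its plate's samples, either direction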
# M1 antagonist: antagonists of rat M1 muscarinic receptor; P08482; CHO-M1 cells, Fluo-4 calcium, ACh EC80 antagonist mode; active compounds read low; B-score at 10 µM; actives 3.4% (n = 64,000); AID 628;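 active = calcium fluorescence response, raw or row-and-column corrected B-score, differing from the plate sample mean either way at a set confidence level, mostly lower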
# S1P1 ag-PAM: S1P1 (human) agonism or agonism potentiation; P21453; S1P1 CRE-bla cells, forskolin, beta-lactamase FRET, potentiator mode; S1P1 agonist co-added at EC20, 2 nM; 100% = saturating reference agonist, 0% = basal; activation, % at 9.5 µM; actives 0.57% (n = 56,000);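 active = activation above a cutoff set at the mean activation of all tested compounds plus 3 SD, cut at about 54% in these data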;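 note: forskolin at 4 µM as EC80 and the EC20 agonist is SEW2871; 100% = SEW2871 at its EC100 plus forskolin at EC80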
# D1 PAM confirm: D1 receptor (human) allosteric modulation, confirmed; shares compounds with D1 mod; HEK293 D1 CRE-luciferase, dopamine EC30 potentiation; active compounds read high; luminescence at 10 µM; actives 88% (n = 2,200); AID 642;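 active = luminescence in either of two replicates above the same-plate mean plus 3 SD of the low-dose dopamine control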
# D1 no dopamine: secondary test of D1 modulators: activity without dopamine | shares compounds with D1 mod | HEK293 D1 CRE-luciferase, luminescence, no dopamine; active compounds read high | luminescence at 10 µM | actives 0.8% (n = 1,900); in the data active = luminescence above about 3900
# Isoprot counter: alters isoproterenol CRE-luciferase response in HEK293 cells; shares compounds with D1 mod; calls only at 10 µM; HEK293 D1 CRE-luciferase, isoproterenol EC30 counter-screen; actives 63% (n = 2,200);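 active = luminescence in either replicate above plate mean of wells with a partly effective reference agonist dose plus 3 SD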;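 note: isoproterenol raises cAMP through native beta-adrenoceptor Gs so signal bypasses D1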
# * marks the source's active call; other numbers are inactive results; i = inactive; / = not tested or not shown; + = active, no number.
SMILES,S1P3 ag,D1 mod,M1 agonist,M1 antagonist,S1P1 ag-PAM,D1 PAM confirm,D1 no dopamine,Isoprot counter
COc1cccc(N(C(=O)c2cccs2)c2nc3ccccc3s2)c1,0,7.6*,-1,0.81,37,7024*,/,+
CCNc1nc(NC(C)(C)C)nc(N(C#N)CC)n1,1,30*,-0.29,0.059,-72,23548*,1472,+
CCSc1ncc(Cl)c(C(=O)Nc2ccc(S(=O)(=O)Nc3onc(C)c3C)cc2)n1,-1,5.6*,0.82,0,/,11540*,1528,i
CC(=O)C1C(c2ccc(OC(F)F)cc2)NC(=O)NC1(O)C(F)(F)F (stereo not given),-2,-0.43,-0.068,0.31,4,/,/,/
CCOC(=O)c1sc(NC(=O)COC(=O)Cn2cnc3ccccc32)c(C(=O)OCC)c1C,0,5*,0.65,-0.099,-10,9720*,1652,i
CCOC(=O)/C(C#N)=C(\N)C(C)C(=O)Nc1ccccn1 (stereo not given),-1,0.3,0.44,-0.025,-21,/,/,/
COCCCNC(=O)CCN1C(=O)COc2ccccc21,-1,0.61,-0.018,0.64,-17,/,/,/
Cc1noc(C)c1CSc1ncnc2sc(C)c(C)c12,-1,5.2*,0.68,-0.13,-45,10232*,1588,+
CCOC(=O)c1cccc(NC(=O)CCc2nc(-c3ccccc3F)no2)c1,0,3*,-0.77,0.26,-8,7612,2088,i
CCc1n[nH]c2c1/C(=N\O)CC(c1ccccc1)C2 (stereo not given),0,4.3*,1.1,-0.13,14,7364*,1120,i
O=C1N2CN(C(c3ccccc3)c3ccccc3)CN=C2SC1(CO)CO,-1,-0.53,1.4,-0.21,-9,/,/,/
Cc1cc(C)c(C#N)c(SCc2ccc(C#N)cc2)n1,-1,7.4*,1.3,-1,-2,7996*,1632,i
COc1ccc(OC)c(NS(=O)(=O)c2ccc(SC)cc2)c1,-1,0.5,0.54,-0.22,16,/,/,/
CCOC(=O)c1ccc(CSc2nnc(N)s2)cc1,0,3.7*,-0.45,0.22,-4,10844*,/,+
Cc1cc(-c2ccc(F)cc2)nc2cc(C(N)=O)nn12,-2,10*,0.6,0.7,-9,15420*,1800,+
CSc1ccccc1-n1nnnc1SCc1ccccc1,-1,3.8*,0.05,0.35,30,7588*,/,i
Cc1ccc(-c2cc(C(F)F)nc(NCC3CCCO3)n2)cc1 (stereo not given),/,3.3*,-0.11,0.62,/,14888*,/,+
COc1cc(C(=S)N2CCCCC2)ccc1OCC(=O)N1CCCC1,-1,-0.069,0.81,0.67,-5,/,/,/
CCCSc1nc(C)c(-c2csc(C(C#N)=C3CCCC3)n2)cc1C#N,0,-0.79,-0.72,-0.87,-12,/,/,/
CCOc1cc2[nH]c(=O)n(Cc3cccc(OC)c3)c(=O)c2cc1OCC,-1,17*,-0.069,0.037,-7,22168*,1776,+
C=CCn1c(-c2cccs2)nc2nc3ccccc3nc21,0,0.85,-0.64,0.029,-23,/,/,/
CCCn1c(=O)c2ccccc2n2c(SCc3cc(=O)n4ccsc4n3)nnc12,0,2.5,0.049,-0.18,-9,/,/,/
CCOC(=O)N1CCC(NC(=O)Cn2ncn3c(cc4sc(CC)cc43)c2=O)CC1,0,0.84,1.1,0.71,-16,/,/,/
COc1ccc(C(=O)c2coc3ccc(O)c(CN(C)C)c23)cc1,0,0.31,1,-0.44,-10,/,/,/
COc1ccc(-c2noc(-c3ccco3)n2)cc1OC,-1,5.2*,0.73,-0.032,/,18728*,1452,i
SMILES,S1P3 ag,D1 mod,M1 agonist,M1 antagonist,S1P1 ag-PAM,D1 PAM confirm,D1 no dopamine,Isoprot counter
COc1ccc(-c2c(C)n([O-])c3c([n+]2=O)CCC3)cc1OC,0,2.3*,-0.022,0.51,-16,4884,1632,i
CCOC(=O)c1ccccc1NC(=O)c1ccc(NS(C)(=O)=O)cc1,0,19*,-0.39,0.16,/,19196*,1760,+
CN(CC(=O)NC1CCCCCCC1)S(=O)(=O)c1cccc2cccnc12,0,/,1.3,0.68,-15,/,/,/
C/C=C/CSc1nc2c(c(=O)[nH]c(=O)n2C)n1Cc1ccc(C)cc1,-1,20*,0.0012,0.17,-6,16484*,1496,+
CC(=O)COc1ccc2c3c(c(=O)oc2c1C)CCCCC3,1,4.2,-0.33,-1.6,-11,/,/,/
CCSc1nc2c(c(=O)[nH]c(=O)n2C)n1C/C=C(/C)Cl,1,14*,-0.037,0.26,-19,19268*,1408,+
CCOC(=O)C1=C(C)N=c2s/c(=C/c3ccco3)c(=O)n2C1c1cccc(OC)c1 (stereo not given),-2,-0.6,0.67,0.034,-7,/,/,/
COc1ccc(CCNC(=O)c2cccnc2)cc1OC,-1,3.4*,/,/,-1,6704,1660,i
Cc1ccc(C)c2[nH]c(=O)c(CCNC(=O)C(C)(C)C)cc12,0,0.0086,-0.2,1.1,-5,/,/,/
CCCc1[nH]nc2c1C(c1cccnc1)C(C#N)=C(N)O2 (stereo not given),-2,6.7*,0.21,0.66,-21,3948,1664,i
COC(=O)c1ccccc1COn1c(=O)c(C)[n+]([O-])c2ccccc21,0,0.022,-0.43,-0.16,0,/,/,/
CC(=O)c1c(C)[nH]c(C(=O)OCn2nnc3ccccc3c2=O)c1C,0,2.4*,-0.14,0.12,-36,5372,/,i
COc1ccccc1CNC(=O)c1ccc(NS(=O)(=O)c2c(C)noc2C)cc1,0,4.2*,-0.22,-0.25,-7,6660*,1648,i
CCS(=O)(=O)n1nc(-c2ccccc2)nc1NCc1ccco1,0,9.8*,-0.057,0.1,-8,9056*,1636,+
COCCCn1c(Cc2ccccc2)nnc1SCC(=O)N1CCCCC1,0,-0.72,-1,-0.0042,9,/,/,/
COc1ccc(-c2csc(NC(=O)c3cc(C)on3)c2C#N)cc1OC,-1,10*,-0.49,0.43,-6,17944*,1716,+
CCOC(=O)C(O)(CCC(O)(C(=O)OCC)C(=O)OCC)C(=O)OCC,-2,5*,-0.55,0.59,-25,6712*,1572,i
Cc1noc(NS(=O)(=O)c2ccc(N3Cc4ccccc4C3=O)cc2)c1C,/,6.6*,-0.43,-0.36,/,15188*,1676,+
O=C(CSc1nc2ccccc2c(=O)n1Cc1ccco1)NCc1ccccc1,0,/,0.018,0.64,24,/,/,/

# Bioassay records as filed in PubChem.
